Screening results deposited in PubChem by Sanford-Burnham Center for Chemical Genomics.
Only a sample is shown.
Apaf-1 act: activators of human Apaf-1 apoptosome, primary screen, biochemical, DEVD-Rh110 fluorescence, uHTS; Apoptotic protease-activating factor 1 (Homo sapiens), O14727; Apaf-1 apoptosome caspase-3 activation; stronger effect = lower value; activity change, negative = activation, % at 20 µM; actives 0.31% (n = 330,000); AID 489031, 2010;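 active = activity change at or below -40% at 20 µM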
Target sequence (O14727 whole entry, looked up): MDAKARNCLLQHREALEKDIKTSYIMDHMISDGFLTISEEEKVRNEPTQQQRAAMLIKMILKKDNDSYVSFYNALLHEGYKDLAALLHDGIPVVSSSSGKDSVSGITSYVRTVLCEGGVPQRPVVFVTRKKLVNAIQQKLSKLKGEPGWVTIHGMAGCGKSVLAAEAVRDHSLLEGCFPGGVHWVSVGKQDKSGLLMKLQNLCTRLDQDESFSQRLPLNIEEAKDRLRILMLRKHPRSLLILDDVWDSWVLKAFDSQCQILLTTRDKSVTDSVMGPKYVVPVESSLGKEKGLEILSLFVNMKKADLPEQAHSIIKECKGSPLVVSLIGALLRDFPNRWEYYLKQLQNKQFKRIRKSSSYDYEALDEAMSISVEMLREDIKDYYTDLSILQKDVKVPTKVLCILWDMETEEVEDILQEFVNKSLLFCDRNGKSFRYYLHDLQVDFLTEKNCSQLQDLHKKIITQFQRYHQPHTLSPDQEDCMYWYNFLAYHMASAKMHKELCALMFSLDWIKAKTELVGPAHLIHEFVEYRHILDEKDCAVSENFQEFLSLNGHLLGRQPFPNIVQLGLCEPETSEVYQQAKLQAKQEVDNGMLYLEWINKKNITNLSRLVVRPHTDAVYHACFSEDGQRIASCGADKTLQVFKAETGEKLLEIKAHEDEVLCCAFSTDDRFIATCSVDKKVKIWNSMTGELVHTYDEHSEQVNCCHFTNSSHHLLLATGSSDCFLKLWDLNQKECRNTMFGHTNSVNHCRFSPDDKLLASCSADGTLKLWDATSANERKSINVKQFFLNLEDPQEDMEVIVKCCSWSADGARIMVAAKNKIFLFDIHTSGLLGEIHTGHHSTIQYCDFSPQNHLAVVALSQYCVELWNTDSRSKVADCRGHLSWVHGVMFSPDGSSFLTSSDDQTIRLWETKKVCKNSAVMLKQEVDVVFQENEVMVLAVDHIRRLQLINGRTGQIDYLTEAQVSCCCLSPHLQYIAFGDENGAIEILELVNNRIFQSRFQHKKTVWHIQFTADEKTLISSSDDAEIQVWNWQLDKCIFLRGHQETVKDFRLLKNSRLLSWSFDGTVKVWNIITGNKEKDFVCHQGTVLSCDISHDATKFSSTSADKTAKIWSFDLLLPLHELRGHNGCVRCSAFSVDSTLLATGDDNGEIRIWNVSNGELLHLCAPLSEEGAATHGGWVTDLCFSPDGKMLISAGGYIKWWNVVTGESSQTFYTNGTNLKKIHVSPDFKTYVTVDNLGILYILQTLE
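Material: reconstituted apoptosome of Apaf-1, cytochrome c, caspase-9, procaspase-3; times: 30 min preincubation, 50 min reaction, room temperature; measured by: fluorescence, 540 nm emission, 480 nm excitation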
Rh110 interf act: Rh110 fluorescence interference by putative Apaf-1 activators, confirmation, artefact control for Apaf-1 activator project, biochemical, 20 µM. shares compounds with Apaf-1 act. quenched caspase reaction, Ex480/Em540. fluorescence interference (activity change), % at 20 µM, hits read low. 980 tested, under 10 active;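 active = mean activity change at or below -40% when tested at 20 µM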
Apaf-1 act conf: Apaf-1 activators, single-dose retest, confirmation, biochemical, fluorescence, DEVD-Rh110, 20 µM. shares compounds with Apaf-1 act. reconstituted apoptosome caspase-3 activity; stronger effect = lower value. activity change, negative = activation, % at 20 µM. actives 5% (n = 980). AID 504617, 2011;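 active = mean activity change at or below -40%, meaning activation of 40% or more, at 20 µM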
Apaf1 act interf: fluorescence interference of Apaf-1 activator hits, dose response, artefact control for Apaf-1 activator project; shares compounds with Apaf-1 act; fluorescence interference counterscreen, Apaf-1 activator assay; EC50, µM; 55 tested, under 10 active; AID 588592, 2011; call rule not given here
Active calls of the source: *; / = not tested or not shown.

SMILES	Apaf-1 act	Rh110 interf act	Apaf-1 act conf	others
O=C1c2ccccc2C(=O)C12OC2c1cccc2ccccc12 (stereo not drawn)	94	/	/
O=C(CCS(=O)(=O)c1ccc(Br)cc1)NCc1ccco1	-88*	9	-51*	Apaf1 act interf=>100
CN(C)c1cccc2cccc(N(C)C)c12	89	/	/
COc1ccc(SC[C@H](C)CN2CC[C@H](NC(=O)OCc3ccccc3)CCC2=O)cc1	70	/	/
N=C1SC(c2ccccc2)C(=O)N1c1ncc(Cc2ccccc2Cl)s1 (stereo not drawn)	-171*	-6	11
CC(=O)c1ccc(OCCCC(=O)N2CCN(S(=O)(=O)c3ccc(C)cc3C)CC2)cc1	40	/	/
COc1ccc(S(=O)(=O)N2CCN(c3ccc4nnc(-c5ccccc5)n4n3)CC2)cc1	65	/	/
Cc1cc(C)cc(NC(=O)C2C3C=CC4(O3)C2C(=O)N(CCCN2CCCCC2)C4C(=O)NC2CCCCC2)c1 (stereo not drawn)	-325*	3	17
Fc1cccc(CCN2CCNC[C@H]2Cc2cccc3ccccc23)c1	43	/	/
O=S(=O)(Nc1cccc(-c2nc3cccnc3s2)c1)c1ccc2c(c1)OCCO2	-104*	2	10
O=C(Nc1ccc2c(c1)OCO2)[C@@H]1[C@@H]2C(=O)N(C3CCCCC3)C(=O)[C@@H]2C2c3ccccc3C=CN21 (stereo partly drawn)	42	/	/
CN(C)C/C=C/C(=O)Nc1cccc(-c2c[nH]c3ncnc(Oc4ccc(NC(=O)CC(=O)Nc5ccc(F)cc5)cc4F)c23)c1	63	/	/
O=C(COC(=O)Cc1ccsc1)Nc1ccc(F)cc1Cl	-52*	-7	10
COc1ccc([N+](=O)[O-])cc1NC(=O)CCS(=O)(=O)c1ccc(Br)cc1	-111*	-5	-101*	Apaf1 act interf=>100
C[C@@]12CCC=C[C@H]1[C@H](c1ccc3ccccc3c1Br)N(Cc1ccccc1)C2=O	49	/	/
CC(C)COCC(CN(Cc1ccccc1)c1ccccc1)N1CCCC1 (stereo not drawn)	49	/	/
O=C(Nc1ccc(N2CCN(C(=O)c3ccccc3F)CC2)cc1)c1cncc(Br)c1	-65*	14	17
CC(C)c1ccc(NC(=O)C2CC(=O)N(C3CCCC3)C2)cc1 (stereo not drawn)	-96*	4	4
Cc1ccc(C(=O)NCCN2C3=NC[C@H](C)N3C[C@H]2Cc2ccc(O)cc2)cc1Br	-440*	0	8
Oc1ccc(C=Nc2ccc3ncccc3c2)c(O)c1	95	/	/
CCC(CO)Oc1cc(NCc2ccc(F)cc2)c2ncn(C(C)C)c2c1 (stereo not drawn)	43	/	/
CC1(C)Nc2ccc(O)cc2-c2c1ssc2=S	51	/	/
COC1=CC(=O)c2ccccc2C1=O	79	/	/
CCc1ccc(S(=O)(=O)/N=C2\C=CC(=O)c3ccccc32)cc1	55	/	/
O=C1NC(=S)N/C1=C/c1cc2c(cc1[N+](=O)[O-])OCO2	88	/	/
SMILES	Apaf-1 act	Rh110 interf act	Apaf-1 act conf	others
COCCCOc1cc(NCc2ccccc2)c2ncn(C(C)C)c2c1	41	/	/
Cc1ccc(NC(=O)CN2C(=O)S/C(=C/c3ccc(-c4cc(C(=O)O)ccc4C)o3)C2=O)cc1C	42	/	/
Cc1cc(N2CCN(C)CC2)ccc1NC(=O)c1ccc(-c2ccc(Cl)cc2)o1	42	/	/
Cc1ccc(N2CC(C(=O)N3CCC(C(=O)Nc4nnc(C(C)(C)C)s4)CC3)CC2=O)cc1 (stereo not drawn)	-384*	10	12
O=C1C(=O)N(CCN2CCOCC2)C(c2ccccc2)/C1=C(\O)c1ccc2c(c1)OCCO2 (stereo not drawn)	50	/	/
CC(=O)Oc1ccc(/C=C2/C(=O)N(c3ccccc3)N=C2C)cc1	91	/	/
Cc1ccc2nc(N(CCCN(C)C)C(=O)c3ccc(S(=O)(=O)N4CCc5ccccc5C4)cc3)sc2c1	53	/	/
Cc1ccc(-n2nc3ccc(N)cc3n2)cc1	82	/	/
Cc1ccc(CN2C(=O)CCC2C(=O)NCC2CCCO2)cc1 (stereo not drawn)	-88*	4	3
CC(Oc1ccc(Br)cc1)C(=O)NCC(C)(C)N1CCOCC1 (stereo not drawn)	47	/	/
O=C(c1ccc(-c2cccc(C(F)(F)F)c2)o1)N1CCCC(C(F)(F)F)C1 (stereo not drawn)	43	/	/
CCOC(=O)c1cnc(-n2nc(C)cc2C)nc1NC1CCCCC1	42	/	/
O=S(=O)(Nc1ccc(O)c2ccccc12)c1ccc(Br)cc1	57	/	/
